Out of some 330,000 compounds screened, about 1,100 (0.33%) were called active.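 How the source made its calls: active means mean inhibition over replicate wells above about 20% (limit read from the data); inactive means the rest.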 This excerpt belongs to a sample that is enriched for actives.

Chain of Ubiquitin carboxyl-terminal hydrolase isozyme L5 (Homo sapiens) (Q9Y5K5 whole entry, looked up): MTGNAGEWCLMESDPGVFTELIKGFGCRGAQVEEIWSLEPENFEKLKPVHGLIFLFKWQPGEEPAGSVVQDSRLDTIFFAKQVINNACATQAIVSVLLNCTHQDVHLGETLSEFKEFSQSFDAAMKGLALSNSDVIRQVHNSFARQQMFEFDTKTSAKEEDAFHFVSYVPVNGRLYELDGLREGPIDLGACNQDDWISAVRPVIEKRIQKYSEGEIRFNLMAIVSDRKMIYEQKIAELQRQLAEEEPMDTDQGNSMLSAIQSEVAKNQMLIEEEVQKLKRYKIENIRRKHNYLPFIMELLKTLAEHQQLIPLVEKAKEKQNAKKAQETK

This test has as its target Ubiquitin carboxyl-terminal hydrolase isozyme L5 (Homo sapiens) (UniProt Q9Y5K5). Description: inhibitors of human UCH37 deubiquitinase, primary screen, biochemical, Ub-AMC cleavage, fluorescence (AID 588478).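 Further: 0% = compound-free wells with enzyme and 100% = wells lacking proteasome.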 The note with it: purified proteasome/UCH37, Ub-AMC cleavage fluorescence; active compounds read high; concentration not given here. Summed up:
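system = Proteasome-associated human UCH37 deubiquitinase | amount = 0.15 nM proteasome as dispensed | medium = pH 7.4 Tris-HCl (50 mM) with ovalbumin, ATP-MgCl2, DTT | incubation = 30 min preincubation with enzyme, 25 min cleavage at room temperature | detection = AMC fluorescence 355/460 nm | read-out basis = percent inhibition | controls = no-proteasome and no-compound wells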
Broadly, the inhibition is the change of the read-out against control, counted positive when it falls. Take `CCCCCCCCCCCCn1ccc(=N)cc1`: the inhibition was 29.5% (active).
The same measure for `CC12CCC3C(CCC4CC(=NO)CCC43C)C1CCC2O` (stereo not given): 2.36% (inactive).
The same measure for `C#C[C@]1(O)CCC2C3CCC4=CC(=NOCC(=O)NC(C)C(=O)NC(CCSC)C(=O)O)CC[C@]4(C)C3CC[C@@]21C` (stereo not given in full): -1.31% (inactive).
The same measure for `Nc1nonc1C(=O)NN=Cc1ccc([N+](=O)[O-])o1`: 13.2% (inactive); for `COc1cccc(N2C(=O)NC(=O)/C(=C\c3ccc([N+](=O)[O-])s3)C2=O)c1`: 11.5% (inactive).
In the case of `CC1=CC(=Cc2sc3ccccc3[n+]2C)C=C(C)O1`, the inhibition was 20.3% (active).
The same measure for `COc1cccc(C(=O)N2C[C@H]3C[C@@H](C2)c2cccc(=O)n2C3)c1`: 2.34% (inactive).
The same measure for `CNC(=O)Nc1ccc(C(=O)NN=CC23CC[C@@H](O)CC2(O)CC[C@@H]2[C@@H]3CCC3(C)C(C4=CC(=O)OC4)CCC23O)cc1` (stereo not given in full): 3.8% (inactive).
Consider `O=C1NC(=O)N(c2ccccc2)C(=O)/C1=C/c1ccc([N+](=O)[O-])s1`, for which the inhibition is 5.15% (inactive).
The same measure for `COc1ccc(N2C(=O)/C(=C/c3ccco3)C(=O)NC2=S)cc1`: 31.7% (active); for `COc1cc(C(=O)NC2CCN(Cc3ccccc3)CC2)cc(Cl)c1OC(C)C`: 4.45% (inactive); for `CN1CCN(N=Cc2c[nH]c3ccccc23)CC1`: 3.94% (inactive).
Turning to `COC(=O)[C@H](Cc1ccccc1)NC(=O)Nc1ccc(S(N)(=O)=O)cc1`, the inhibition is 2.98% (inactive).
The same measure for `CCC(C)n1c(O)c(/C=N/Nc2nc3c(c(=O)n(C)c(=O)n3C)n2C)c(=O)[nH]c1=S` (stereo not given): 21.4% (active); for `Oc1ccc(C=NNP(=S)(c2ccccc2)c2ccccc2)cc1O`: 2.56% (inactive); for `COc1ccc(C=NN=C(N)N[N+](=O)[O-])c(OC)c1`: 18.6% (inactive).
The same measure for `O=C(CN1CCN(S(=O)(=O)c2cccc(Cl)c2)CC1)N1CCCCC1`: 5.51% (inactive); for `Cc1ccccc1/C=C\c1nc(O)c([N+](=O)[O-])c(=O)[nH]1`: 11.3% (inactive).
In the case of `Brc1ccc2[nH]cc(C=NN3CCCCC3)c2c1`, the inhibition was 1.15% (inactive).
The same measure for `C=CCN1CC[C@]23c4c5ccc(O)c4O[C@H]2C(=NNC(=O)c2ccccc2)CC[C@@]3(O)[C@H]1C5`: 4.43% (inactive).
